Data reported in ChEMBL document CHEMBL4689842, “EUbOPEN Chemogenomics Library wave 1” (2021).

System: Fibroblast
Test: Multiplex assay against human fibroblast
Format: toxicity, cell-based
Summary of the method: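 Compound was added to live cells that had been stained at seeding with Hoechst33342, BioTracker Green Microtubule Cytoskeleton Dye, MitoTracker Red and Annexin V Alexa Fluor 680, and imaging followed on a CQ1 microscope at 37°C and 5% CO2. CellPathfinder machine-learning gating divided cells into Hoechst high-intensity objects or normal cells, normal cells into healthy, pyknosed or fragmented nuclei, and pyknosed cells into mitotic or apoptotic. Tubulin, mitochondrial-mass and membrane-permeability phenotypes are per cents of healthy-nucleus cells.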

[1] = 12 h, 1 µM, compound concentration 1 uM, replicate 1
[2] = 12 h, 1 µM, compound concentration 1 uM, replicate 2
[3] = 12 h, 10 µM, compound concentration 10 uM, replicate 1
[4] = 12 h, 10 µM, compound concentration 10 uM, replicate 2
[5] = 24 h, 1 µM, compound concentration 1 uM, replicate 1
[6] = 24 h, 1 µM, compound concentration 1 uM, replicate 2
[7] = 24 h, 10 µM, compound concentration 10 uM, replicate 1
[8] = 24 h, 10 µM, compound concentration 10 uM, replicate 2
[9] = 48 h, 1 µM, compound concentration 1 uM, replicate 1
[10] = 48 h, 1 µM, compound concentration 1 uM, replicate 2
[11] = 48 h, 10 µM, compound concentration 10 uM, replicate 1
[12] = 48 h, 10 µM, compound concentration 10 uM, replicate 2

CC(C)(C)NC[C@H](O)COc1nsnc1N1CCOCC1 [TIMOLOL]
Population Apoptotic (%) [1]: 71%
Population Fragmented Nuclei (%) [1]: 22%
Population Healthy Nuclei (%) [1]: 51%
Population Hoechst High Intensity Objects (%) [1]: 14%
Population Membrane Permeable-Phenotype (%) [1]: 14%
Population Mitochondria Different-Phenotype (%) [1]: 1%
Population Mitotic Cells (%) [1]: 28%
Population Normal (%) [1]: 85%
Population Pyknosed Nuclei (%) [1]: 25%
Population Tubulin-Different-Phenotype (%) [1]: 25%
Population Apoptotic (%) [2]: 100%
Population Fragmented Nuclei (%) [2]: 5%
Population Healthy Nuclei (%) [2]: 88%
Population Hoechst High Intensity Objects (%) [2]: 8%
Population Membrane Permeable-Phenotype (%) [2]: 8%
Population Mitochondria Different-Phenotype (%) [2]: 11%
Population Mitotic Cells (%) [2]: 0%
Population Normal (%) [2]: 92%
Population Pyknosed Nuclei (%) [2]: 5%
Population Tubulin-Different-Phenotype (%) [2]: 18%
Population Apoptotic (%) [3]: 60%
Population Fragmented Nuclei (%) [3]: 28%
Population Healthy Nuclei (%) [3]: 40%
Population Hoechst High Intensity Objects (%) [3]: 14%
Population Membrane Permeable-Phenotype (%) [3]: 33%
Population Mitochondria Different-Phenotype (%) [3]: 0%
Population Mitotic Cells (%) [3]: 39%
Population Normal (%) [3]: 85%
Population Pyknosed Nuclei (%) [3]: 31%
Population Tubulin-Different-Phenotype (%) [3]: 47%
Total Cell Count [3]: 105
Population Apoptotic (%) [4]: 33%
Population Fragmented Nuclei (%) [4]: 8%
Population Healthy Nuclei (%) [4]: 79%
Population Hoechst High Intensity Objects (%) [4]: 3%
Population Membrane Permeable-Phenotype (%) [4]: 4%
Population Mitochondria Different-Phenotype (%) [4]: 7%
Population Mitotic Cells (%) [4]: 66%
Population Normal (%) [4]: 96%
Population Pyknosed Nuclei (%) [4]: 11%
Population Tubulin-Different-Phenotype (%) [4]: 4%
Population Apoptotic (%) [5]: 60%
Population Fragmented Nuclei (%) [5]: 19%
Population Healthy Nuclei (%) [5]: 53%
Population Hoechst High Intensity Objects (%) [5]: 12%
Population Membrane Permeable-Phenotype (%) [5]: 26%
Population Mitochondria Different-Phenotype (%) [5]: 0%
Population Mitotic Cells (%) [5]: 39%
Population Normal (%) [5]: 87%
Population Pyknosed Nuclei (%) [5]: 27%
Population Tubulin-Different-Phenotype (%) [5]: 30%
Population Apoptotic (%) [6]: 50%
Population Fragmented Nuclei (%) [6]: 11%
Population Healthy Nuclei (%) [6]: 81%
Population Hoechst High Intensity Objects (%) [6]: 5%
Population Membrane Permeable-Phenotype (%) [6]: 2%
Population Mitochondria Different-Phenotype (%) [6]: 18%
Population Mitotic Cells (%) [6]: 50%
Population Normal (%) [6]: 94%
Population Pyknosed Nuclei (%) [6]: 6%
Population Tubulin-Different-Phenotype (%) [6]: 21%
Population Apoptotic (%) [7]: 65%
Population Fragmented Nuclei (%) [7]: 22%
Population Healthy Nuclei (%) [7]: 49%
Population Hoechst High Intensity Objects (%) [7]: 16%
Population Membrane Permeable-Phenotype (%) [7]: 58%
Population Mitochondria Different-Phenotype (%) [7]: 2%
Population Mitotic Cells (%) [7]: 34%
Population Normal (%) [7]: 83%
Population Pyknosed Nuclei (%) [7]: 27%
Population Tubulin-Different-Phenotype (%) [7]: 58%
Total Cell Count [7]: 99
Population Apoptotic (%) [8]: 41%
Population Fragmented Nuclei (%) [8]: 7%
Population Healthy Nuclei (%) [8]: 81%
Population Hoechst High Intensity Objects (%) [8]: 2%
Population Membrane Permeable-Phenotype (%) [8]: 3%
Population Mitochondria Different-Phenotype (%) [8]: 5%
Population Mitotic Cells (%) [8]: 58%
Population Normal (%) [8]: 97%
Population Pyknosed Nuclei (%) [8]: 11%
Population Tubulin-Different-Phenotype (%) [8]: 4%
Population Apoptotic (%) [9]: 64%
Population Fragmented Nuclei (%) [9]: 29%
Population Healthy Nuclei (%) [9]: 53%
Population Hoechst High Intensity Objects (%) [9]: 10%
Population Membrane Permeable-Phenotype (%) [9]: 22%
Population Mitochondria Different-Phenotype (%) [9]: 2%
Population Mitotic Cells (%) [9]: 35%
Population Normal (%) [9]: 89%
Population Pyknosed Nuclei (%) [9]: 16%
Population Tubulin-Different-Phenotype (%) [9]: 34%
Population Apoptotic (%) [10]: 33%
Population Fragmented Nuclei (%) [10]: 12%
Population Healthy Nuclei (%) [10]: 84%
Population Hoechst High Intensity Objects (%) [10]: 15%
Population Membrane Permeable-Phenotype (%) [10]: 14%
Population Mitochondria Different-Phenotype (%) [10]: 1%
Population Mitotic Cells (%) [10]: 66%
Population Normal (%) [10]: 84%
Population Pyknosed Nuclei (%) [10]: 3%
Population Tubulin-Different-Phenotype (%) [10]: 23%
Total Cell Count [10]: 106
Population Apoptotic (%) [11]: 47%
Population Fragmented Nuclei (%) [11]: 34%
Population Healthy Nuclei (%) [11]: 45%
Population Hoechst High Intensity Objects (%) [11]: 16%
Population Membrane Permeable-Phenotype (%) [11]: 51%
Population Mitochondria Different-Phenotype (%) [11]: 0%
Population Mitotic Cells (%) [11]: 52%
Population Normal (%) [11]: 83%
Population Pyknosed Nuclei (%) [11]: 19%
Population Tubulin-Different-Phenotype (%) [11]: 42%
Total Cell Count [11]: 118
Population Apoptotic (%) [12]: 33%
Population Fragmented Nuclei (%) [12]: 16%
Population Healthy Nuclei (%) [12]: 77%
Population Hoechst High Intensity Objects (%) [12]: 9%
Population Membrane Permeable-Phenotype (%) [12]: 8%
Population Mitochondria Different-Phenotype (%) [12]: 2%
Population Mitotic Cells (%) [12]: 66%
Population Normal (%) [12]: 90%
Population Pyknosed Nuclei (%) [12]: 5%
Population Tubulin-Different-Phenotype (%) [12]: 29%

CNC(=O)Nc1ccc(-c2nc(N3CC4CCC(C3)O4)c3cnn(C4CCC5(CC4)OCCO5)c3n2)cc1
Population Apoptotic (%) [1]: 47%
Population Fragmented Nuclei (%) [1]: 38%
Population Healthy Nuclei (%) [1]: 32%
Population Hoechst High Intensity Objects (%) [1]: 14%
Population Membrane Permeable-Phenotype (%) [1]: 29%
Population Mitochondria Different-Phenotype (%) [1]: 4%
Population Mitotic Cells (%) [1]: 52%
Population Normal (%) [1]: 85%
Population Pyknosed Nuclei (%) [1]: 28%
Population Tubulin-Different-Phenotype (%) [1]: 54%
Total Cell Count [1]: 85
Population Apoptotic (%) [2]: 0%
Population Fragmented Nuclei (%) [2]: 28%
Population Healthy Nuclei (%) [2]: 55%
Population Hoechst High Intensity Objects (%) [2]: 10%
Population Membrane Permeable-Phenotype (%) [2]: 5%
Population Mitochondria Different-Phenotype (%) [2]: 13%
Population Mitotic Cells (%) [2]: 100%
Population Normal (%) [2]: 89%
Population Pyknosed Nuclei (%) [2]: 16%
Population Tubulin-Different-Phenotype (%) [2]: 18%
Total Cell Count [2]: 54
Population Apoptotic (%) [3]: 50%
Population Fragmented Nuclei (%) [3]: 28%
Population Healthy Nuclei (%) [3]: 29%
Population Hoechst High Intensity Objects (%) [3]: 16%
Population Membrane Permeable-Phenotype (%) [3]: 30%
Population Mitochondria Different-Phenotype (%) [3]: 15%
Population Mitotic Cells (%) [3]: 50%
Population Normal (%) [3]: 83%
Population Pyknosed Nuclei (%) [3]: 41%
Population Tubulin-Different-Phenotype (%) [3]: 96%
Total Cell Count [3]: 104
Population Apoptotic (%) [4]: 25%
Population Fragmented Nuclei (%) [4]: 13%
Population Healthy Nuclei (%) [4]: 54%
Population Hoechst High Intensity Objects (%) [4]: 6%
Population Membrane Permeable-Phenotype (%) [4]: 36%
Population Mitochondria Different-Phenotype (%) [4]: 75%
Population Mitotic Cells (%) [4]: 75%
Population Normal (%) [4]: 93%
Population Pyknosed Nuclei (%) [4]: 32%
Total Cell Count [4]: 107
Population Apoptotic (%) [5]: 38%
Population Fragmented Nuclei (%) [5]: 30%
Population Healthy Nuclei (%) [5]: 33%
Population Hoechst High Intensity Objects (%) [5]: 20%
Population Membrane Permeable-Phenotype (%) [5]: 25%
Population Mitochondria Different-Phenotype (%) [5]: 10%
Population Mitotic Cells (%) [5]: 61%
Population Normal (%) [5]: 79%
Population Pyknosed Nuclei (%) [5]: 35%
Population Tubulin-Different-Phenotype (%) [5]: 60%
Total Cell Count [5]: 74
Population Apoptotic (%) [6]: 25%
Population Fragmented Nuclei (%) [6]: 19%
Population Healthy Nuclei (%) [6]: 64%
Population Hoechst High Intensity Objects (%) [6]: 18%
Population Membrane Permeable-Phenotype (%) [6]: 8%
Population Mitochondria Different-Phenotype (%) [6]: 6%
Population Mitotic Cells (%) [6]: 75%
Population Normal (%) [6]: 81%
Population Pyknosed Nuclei (%) [6]: 16%
Population Tubulin-Different-Phenotype (%) [6]: 23%
Total Cell Count [6]: 55
Population Apoptotic (%) [7]: 77%
Population Fragmented Nuclei (%) [7]: 28%
Population Healthy Nuclei (%) [7]: 35%
Population Hoechst High Intensity Objects (%) [7]: 18%
Population Membrane Permeable-Phenotype (%) [7]: 25%
Population Mitochondria Different-Phenotype (%) [7]: 37%
Population Mitotic Cells (%) [7]: 22%
Population Normal (%) [7]: 81%
Population Pyknosed Nuclei (%) [7]: 35%
Population Tubulin-Different-Phenotype (%) [7]: 88%
Total Cell Count [7]: 93
Population Apoptotic (%) [8]: 41%
Population Fragmented Nuclei (%) [8]: 8%
Population Healthy Nuclei (%) [8]: 42%
Population Hoechst High Intensity Objects (%) [8]: 6%
Population Membrane Permeable-Phenotype (%) [8]: 44%
Population Mitochondria Different-Phenotype (%) [8]: 84%
Population Mitotic Cells (%) [8]: 58%
Population Normal (%) [8]: 93%
Population Pyknosed Nuclei (%) [8]: 49%
Population Tubulin-Different-Phenotype (%) [8]: 96%
Total Cell Count [8]: 90
Population Apoptotic (%) [9]: 33%
Population Fragmented Nuclei (%) [9]: 42%
Population Healthy Nuclei (%) [9]: 37%
Population Hoechst High Intensity Objects (%) [9]: 19%
Population Membrane Permeable-Phenotype (%) [9]: 13%
Population Mitochondria Different-Phenotype (%) [9]: 8%
Population Mitotic Cells (%) [9]: 66%
Population Normal (%) [9]: 80%
Population Pyknosed Nuclei (%) [9]: 19%
Population Tubulin-Different-Phenotype (%) [9]: 43%
Total Cell Count [9]: 76
Population Apoptotic (%) [10]: 75%
Population Fragmented Nuclei (%) [10]: 33%
Population Healthy Nuclei (%) [10]: 61%
Population Hoechst High Intensity Objects (%) [10]: 12%
Population Membrane Permeable-Phenotype (%) [10]: 10%
Population Mitochondria Different-Phenotype (%) [10]: 2%
Population Mitotic Cells (%) [10]: 25%
Population Normal (%) [10]: 87%
Population Pyknosed Nuclei (%) [10]: 5%
Population Tubulin-Different-Phenotype (%) [10]: 10%
Total Cell Count [10]: 88
Population Apoptotic (%) [11]: 50%
Population Fragmented Nuclei (%) [11]: 42%
Population Healthy Nuclei (%) [11]: 37%
Population Hoechst High Intensity Objects (%) [11]: 19%
Population Membrane Permeable-Phenotype (%) [11]: 19%
Population Mitochondria Different-Phenotype (%) [11]: 61%
Population Mitotic Cells (%) [11]: 50%
Population Normal (%) [11]: 80%
Population Pyknosed Nuclei (%) [11]: 20%
Population Tubulin-Different-Phenotype (%) [11]: 80%
Total Cell Count [11]: 87
Population Apoptotic (%) [12]: 33%
Population Fragmented Nuclei (%) [12]: 48%
Population Healthy Nuclei (%) [12]: 49%
Population Hoechst High Intensity Objects (%) [12]: 9%
Population Membrane Permeable-Phenotype (%) [12]: 18%
Population Mitochondria Different-Phenotype (%) [12]: 12%
Population Mitotic Cells (%) [12]: 66%
Population Normal (%) [12]: 90%
Population Pyknosed Nuclei (%) [12]: 2%
Population Tubulin-Different-Phenotype (%) [12]: 92%
Total Cell Count [12]: 122
